# Published values gathered from unrelated publications.
# Each line is one published result; the experiments were not run side by side.
# Target: Tyrosine-protein kinase receptor TYRO3 (TYRO3, Homo sapiens, UniProt Q06418)
# Residues used in one study (Q06418 41-890): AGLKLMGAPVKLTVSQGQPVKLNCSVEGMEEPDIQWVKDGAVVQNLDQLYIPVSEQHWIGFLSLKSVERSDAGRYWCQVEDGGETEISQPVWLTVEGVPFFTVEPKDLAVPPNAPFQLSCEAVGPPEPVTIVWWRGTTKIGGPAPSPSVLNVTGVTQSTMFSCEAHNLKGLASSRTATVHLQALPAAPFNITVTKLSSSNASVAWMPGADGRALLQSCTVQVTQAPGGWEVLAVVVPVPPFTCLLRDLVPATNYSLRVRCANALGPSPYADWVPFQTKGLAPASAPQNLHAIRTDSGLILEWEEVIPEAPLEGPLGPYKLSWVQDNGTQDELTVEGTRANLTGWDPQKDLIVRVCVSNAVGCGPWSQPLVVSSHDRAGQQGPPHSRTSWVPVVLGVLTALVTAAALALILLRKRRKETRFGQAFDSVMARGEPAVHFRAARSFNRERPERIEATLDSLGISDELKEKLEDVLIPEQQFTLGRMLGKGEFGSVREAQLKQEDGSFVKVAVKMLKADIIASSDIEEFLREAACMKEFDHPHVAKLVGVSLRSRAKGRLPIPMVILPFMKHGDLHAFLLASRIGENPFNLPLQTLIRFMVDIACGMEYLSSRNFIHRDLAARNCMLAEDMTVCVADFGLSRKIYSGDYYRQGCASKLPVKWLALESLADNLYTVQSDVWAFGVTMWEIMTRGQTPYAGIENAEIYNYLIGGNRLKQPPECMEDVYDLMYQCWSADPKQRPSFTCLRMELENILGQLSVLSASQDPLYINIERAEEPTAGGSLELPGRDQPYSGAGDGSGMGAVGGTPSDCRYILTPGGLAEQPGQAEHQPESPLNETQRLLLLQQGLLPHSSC
Compound,test,setting,measurement,value
Cn1cc(-c2cccc(N3CCc4c(sc5c4CC(C)(C)C5)C3=O)c2CO)cc(Nc2ccncn2)c1=O,"enzyme activity, inhibitor",1 µM,inhibition,4%
CC(C)(C)c1cc(C=C(C#N)C#N)cc(Br)c1O,"enzyme activity, inhibitor",0.5 µM,remaining activity,110%
C#Cc1n[nH]c2c(-c3cn([C@@H](C)c4ccccn4)c(=O)[nH]c3=O)cc(F)cc12,"enzyme activity, inhibitor",0.1 µM,inhibition,30.8%
Cn1cncc1[C@@](O)(COc1ccc(C#N)cc1-c1ccc(OC(F)(F)F)cc1)c1ccc(C#N)cc1,"cell-free assay, competition with immobilised ligand",1 µM,remaining binding,100%
Cc1nn(C)cc1-c1nc2c(N3CCN(Cc4ccc(Cl)cc4)CC3)c(Cl)cnc2[nH]1,"binding, competition with immobilised ligand",1 µM,remaining binding,73%
COc1ncccc1-c1cnn2ccc(N3CCN(C(=O)OC(C)C)CC3)nc12,"binding, competition with immobilised ligand",1 µM,remaining binding,100%
O=c1[nH]c2ccccc2n1C1CCN(Cc2ccc(-c3[nH]c4cc5ncnc5cc4nc3-c3ccccc3)cc2)CC1,cell-free assay,0.5 µM,remaining signal,103%
N#CC1(c2ccccn2)CCN(Cc2cc(C(=O)O)c(=O)n3ccccc23)CC1,"cell-free assay, competition with immobilised ligand",1 µM,remaining binding,98%
Cn1cc(-c2cc(F)cc(N3CCn4c(cc5c4CCCC5)C3=O)c2CO)cc(Nc2ccc(N3CCN(C4COC4)CC3)cn2)c1=O,"enzyme activity, inhibitor",0.1 µM,inhibition,17%
C#Cc1n[nH]c2c(-c3cn([C@@H](C)c4ccccc4)c(=O)[nH]c3=O)cc(F)cc12,"enzyme activity, inhibitor",0.1 µM,inhibition,47.7%
